Source: ChEMBL document CHEMBL3860041, “Synthesis, biological evaluation and molecular modeling study of some new methoxylated 2-benzylthio-quinazoline-4(3H)-ones as nonclassical antifolates” (Bioorg Med Chem Lett, 2016)

Key:
Assay type in all cases: functional
[1] = Growth inhibition of human NCI-H522 cells at 10 uM after 48 hrs by SRB assay relative to control; conditions: NCI-H522, 48 h, read-out: GI
In short: (§1)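 NCI 60-cell-line panel, nine tumor subpanels; compounds tested at a single dose of 10 μM in the primary screen.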

[2] = Growth inhibition of human NCI-H460 cells at 10 uM after 48 hrs by SRB assay relative to control; conditions: NCI-H460, 48 h, read-out: GI; in short: as §1
[3] = Growth inhibition of human OVCAR8 cells at 10 uM after 48 hrs by SRB assay relative to control; conditions: OVCAR-8, 48 h, read-out: GI; in short: as §1
[4] = Growth inhibition of human SF295 cells at 10 uM after 48 hrs by SRB assay relative to control; conditions: SF-295, 48 h, read-out: GI; in short: as §1
[5] = Growth inhibition of human SF268 cells at 10 uM after 48 hrs by SRB assay relative to control; conditions: SF-268, 48 h, read-out: GI; in short: as §1
[6] = Growth inhibition of human MDA-MB-468 cells at 10 uM after 48 hrs by SRB assay relative to control; conditions: MDA-MB-468, 48 h, read-out: GI; in short: as §1
[7] = Growth inhibition of human RPMI8226 cells at 10 uM after 48 hrs by SRB assay relative to control; conditions: RPMI-8226, 48 h, read-out: GI; in short: as §1
[8] = Growth inhibition of human HOP62 cells at 10 uM after 48 hrs by SRB assay relative to control; conditions: HOP-62, 48 h, read-out: GI; in short: as §1
[9] = Growth inhibition of human NCI-H23 cells at 10 uM after 48 hrs by SRB assay relative to control; conditions: NCI-H23, 48 h, read-out: GI; in short: as §1
[10] = Growth inhibition of human K562 cells at 10 uM after 48 hrs by SRB assay relative to control; conditions: K562, 48 h, read-out: GI; in short: as §1
[11] = Growth inhibition of human SNB75 cells at 10 uM after 48 hrs by SRB assay relative to control; conditions: SNB-75, 48 h, read-out: GI
In short: (§2)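 Primary screen across the full NCI 60 human tumour cell line panel, which covers nine tumour subpanels. A single dose of 10 μM was applied to each line, and growth was recorded for each cell line.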

[12] = Growth inhibition of human MDA-MB-435 cells at 10 uM after 48 hrs by SRB assay relative to control; conditions: MDA-MB-435, 48 h, read-out: GI; in short: as §1
[13] = Growth inhibition of human SK-MEL-2 cells at 10 uM after 48 hrs by SRB assay relative to control; conditions: SK-MEL-2, 48 h, read-out: GI; in short: as §2
[14] = Growth inhibition of human A498 cells at 10 uM after 48 hrs by SRB assay relative to control; conditions: A498, 48 h, read-out: GI; in short: as §1
[15] = Growth inhibition of human HCT15 cells at 10 uM after 48 hrs by SRB assay relative to control; conditions: HCT-15, 48 h, read-out: GI; in short: as §1
[16] = Growth inhibition of human SK-MEL-28 cells at 10 uM after 48 hrs by SRB assay relative to control; conditions: SK-MEL-28, 48 h, read-out: GI; in short: as §2
[17] = Growth inhibition of human BT549 cells at 10 uM after 48 hrs by SRB assay relative to control; conditions: BT-549, 48 h, read-out: GI; in short: as §1
[18] = Growth inhibition of human MOLT4 cells at 10 uM after 48 hrs by SRB assay relative to control; conditions: MOLT-4, 48 h, read-out: GI; in short: as §1
[19] = Growth inhibition of human SR cells at 10 uM after 48 hrs by SRB assay relative to control; conditions: read-out: GI; in short: as §2
[20] = Growth inhibition of human UACC257 cells at 10 uM after 48 hrs by SRB assay relative to control; conditions: UACC-257, 48 h, read-out: GI; in short: as §2
[21] = Growth inhibition of human HOP92 cells at 10 uM after 48 hrs by SRB assay relative to control; conditions: HOP-92, 48 h, read-out: GI; in short: as §1
[22] = Growth inhibition of human OVCAR5 cells at 10 uM after 48 hrs by SRB assay relative to control; conditions: OVCAR-5, 48 h, read-out: GI; in short: as §1
[23] = Growth inhibition of human U251 cells at 10 uM after 48 hrs by SRB assay relative to control; conditions: U-251, 48 h, read-out: GI; in short: as §2
[24] = Growth inhibition of human HCT116 cells at 10 uM after 48 hrs by SRB assay relative to control; conditions: HCT-116, 48 h, read-out: GI; in short: as §1
[25] = Growth inhibition of human MDA-MB-231 cells at 10 uM after 48 hrs by SRB assay relative to control; conditions: MDA-MB-231, 48 h, read-out: GI; in short: as §1
Cancer cell lines [26] = assay: Potency index, ratio of 5-fluorouracil GI50 to compound GI50 for human breast cancer cells
In short: (§3)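 GI50 for each cell line came from NCI panel testing over a 5-log dose range, with 5-fluorouracil tested alongside as the reference drug. The index relates the 5-fluorouracil GI50 to the compound GI50 within each tumour subpanel.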

[27] = Growth inhibition of human renal cancer cells after 48 hrs by SRB assay; conditions: Cancer cell lines
In short: (§4)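 Follow-up NCI panel testing over a 5-log dose range for each cell line. GI50, TGI and LC50 were monitored, with 5-fluorouracil run as the positive control. Values are grouped by tumour subpanel.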

Cancer cell lines [28] = assay: Potency index, ratio of 5-fluorouracil GI50 to compound GI50 for human prostate cancer cells; in short: as §3
[29] = Growth inhibition of human ovarian cancer cells after 48 hrs by SRB assay; conditions: Cancer cell lines; in short: as §4
[30] = Growth inhibition of human non-small cell lung cancer cells after 48 hrs by SRB assay; conditions: Cancer cell lines; in short: as §4
[31] = Growth inhibition of human HL-60(TB) cells at 10 uM after 48 hrs by SRB assay relative to control; conditions: HL-60, 48 h, read-out: GI
In short: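 NCI disease-oriented human tumour cell line screen: primary single-dose assay at 10 μM across the full 60-cell-line panel spanning nine tumour subpanels.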

[32] = Growth inhibition of human CNS cancer cells after 48 hrs by SRB assay; conditions: Cancer cell lines
In short: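 Five-log dose range against NCI tumor cell lines, monitoring GI50, TGI and LC50 for each cell line; MG-MID values derived across the panel; 5-fluorouracil positive control.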

[33] = Growth inhibition of human melanoma cells after 48 hrs by SRB assay; conditions: Melanoma cell; in short: as §4
[34] = Growth inhibition of human leukemia cells after 48 hrs by SRB assay; conditions: Leukemia cell; in short: as §4
Cancer cell lines [35] = assay: Potency index, ratio of 5-fluorouracil GI50 to compound GI50 for human colon cancer cells; in short: as §3
Leukemia cell = assay: Potency index, ratio of 5-fluorouracil GI50 to compound GI50 for human leukemia cells; in short: as §3

Structure (SMILES): COc1cc2nc(SCc3cc(OC)c(OC)c(OC)c3)n(-c3ccccc3OC)c(=O)c2cc1OC
- inhibition of growth at 10 µM [1]: < 10%
- inhibition of growth at 10 µM [2]: 16.6%
- inhibition of growth at 10 µM [3]: 15.4%
- inhibition of growth at 10 µM [4]: 26.2%
- inhibition of growth at 10 µM [5]: 30.1%
- inhibition of growth at 10 µM [6]: 23%
- inhibition of growth at 10 µM [7]: 28.8%
- inhibition of growth at 10 µM [8]: < 10%
- inhibition of growth at 10 µM [9]: 20.1%
- inhibition of growth at 10 µM [10]: 72.7%
- inhibition of growth at 10 µM [11]: 37.2%
- inhibition of growth at 10 µM [12]: 100%
- inhibition of growth at 10 µM [13]: < 10%
- inhibition of growth at 10 µM [14]: 74.6%
- inhibition of growth at 10 µM [15]: 24.6%
- inhibition of growth at 10 µM [16]: 21.1%
- inhibition of growth at 10 µM [17]: 12.5%
- inhibition of growth at 10 µM [18]: 53.2%
- inhibition of growth at 10 µM [19]: 76.2%
- inhibition of growth at 10 µM [20]: < 10%
- inhibition of growth at 10 µM [21]: 34.2%
- inhibition of growth at 10 µM [22]: 11%
- inhibition of growth at 10 µM [23]: 13.2%
- inhibition of growth at 10 µM [24]: 12%
- inhibition of growth at 10 µM [25]: 22.6%

Structure (SMILES): COc1cc(CSc2nc3ccc(Cl)cc3c(=O)n2Cc2ccccc2)cc(OC)c1OC
- RatioGI50 (Cancer cell lines [26]): 2 - 10
- inhibition of growth at 10 µM [2]: 79.5%
- GI50 [27]: 4.4 µM
- LC50 [27]: 96.5 µM
- TGI [27]: 52.3 µM
- inhibition of growth at 10 µM [3]: 47.1%
- inhibition of growth at 10 µM [4]: 71.1%
- RatioGI50 (Cancer cell lines [28]): 2 - 10
- inhibition of growth at 10 µM [5]: 59.1%
- inhibition of growth at 10 µM [7]: 31.3%
- inhibition of growth at 10 µM [8]: 62.3%
- GI50 [29]: 5.2 µM
- LC50 (50% lethal concentration) [29]: > 100 µM
- TGI [29]: 75.6 µM
- inhibition of growth at 10 µM [9]: 74.9%
- GI50 [30]: 5.5 µM
- LC50 (concentration killing 50% of cells) [30]: 97.6 µM
- TGI [30]: 66.5 µM
- inhibition of growth at 10 µM [10]: 87.2%
- inhibition of growth at 10 µM [31]: 85.4%
- inhibition of growth at 10 µM [12]: 98.2%
- GI50 [32]: 4.2 µM
- LC50 (lethal concentration, 50% net cell kill) [32]: 81.8 µM
- TGI [32]: 49.8 µM
- GI50 [33]: 4.4 µM
- LC50 [33]: 98.9 µM
- TGI [33]: 55.2 µM
- inhibition of growth at 10 µM [13]: 78.6%
- inhibition of growth at 10 µM [14]: 76%
- inhibition of growth at 10 µM [15]: 75.1%
- inhibition of growth at 10 µM [16]: 56.3%
- GI50 [34]: 3000 nM
- TGI [34]: 87.9 µM
- CC50 ([34]; read-out: LC50 (the source's name)): > 100 µM
- RatioGI50 (Cancer cell lines [35]): 2 - 10
- inhibition of growth at 10 µM [17]: 78.3%
- inhibition of growth at 10 µM [18]: 70.6%
- inhibition of growth at 10 µM [19]: 76.9%
- inhibition of growth at 10 µM [20]: 53.5%
- RatioGI50 (Leukemia cell): 2 - 10
- inhibition of growth at 10 µM [21]: 28.7%
- inhibition of growth at 10 µM [22]: 53.3%
- inhibition of growth at 10 µM [23]: 67.2%
- inhibition of growth at 10 µM [24]: 79.2%
- inhibition of growth at 10 µM [25]: 61.2%
